# Active and inactive are the calls of the source. The calls are words filed in the database; no cut-off is given here.
# Columns and labels:
# DU-145 [1] = experiment: Cell cycle arrest in human DU145 cells assessed as accumulation of cells at sub-G1 phase at 100 uM after 72 hrs using propidium iodide stain by flow cytometry; assay type: functional
# Summary of the method: (§1)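 DU145 cells treated with 1, 5, 10 or 100 µM for 24 or 72 h; vehicle 1% DMSO in water. Adherent and floating cells pooled, fixed in PBS-MeOH (1:2) at 4 °C for at least 18 h, then stained 30 min at room temperature in the dark with propidium iodide 50 µg/mL plus RNase A 50 µg/mL. Flow cytometry, excitation 488 nm, emission above 580 nm, doublets gated out. Sub-G1 region taken as DNA damage; at least three runs.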
# DU-145 [2] = experiment: Cell cycle arrest in human DU145 cells assessed as accumulation of cells at G2/M phase at 100 uM after 24 hrs using propidium iodide stain by flow cytometry; assay type: functional; summary of the method: as §1
# DU-145 [3] = experiment: Cell cycle arrest in human DU145 cells assessed as accumulation of cells at G2/M phase at 5 uM after 24 hrs using propidium iodide stain by flow cytometry; assay type: functional; summary of the method: as §1
# DU-145 [4] = experiment: Cell cycle arrest in human DU145 cells assessed as accumulation of cells at sub-G1 phase at 5 uM after 24 hrs using propidium iodide stain by flow cytometry; assay type: functional; summary of the method: as §1
# DU-145 [5] = experiment: Cell cycle arrest in human DU145 cells assessed as accumulation of cells at G2/M phase at 1 uM after 72 hrs using propidium iodide stain by flow cytometry; assay type: functional; summary of the method: as §1
# DU-145 [6] = experiment: Cell cycle arrest in human DU145 cells assessed as accumulation of cells at G1 phase at 5 uM after 72 hrs using propidium iodide stain by flow cytometry; assay type: functional; summary of the method: as §1
# DU-145 [7] = experiment: Reduction of mitochondrial membrane potential in human DU145 cells using rhodamine 123 staining by spectrophotofluorimeter; assay type: functional, cell-based
# Summary of the method: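 DU145 cells incubated 6, 12, 18 or 24 h with or without 10 and 100 µM, then given 10 µM rhodamine 123 in serum-free medium for 15 min at 37 °C. Collected cells read within 15 min by spectrofluorimeter (ex 495, em 520 nm); three experiments.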
# DU-145 [8] = experiment: Induction of apoptosis in human DU145 cells assessed as formation of granulation of nucleus after 24 hrs by Hoechst 33342 stainig; assay type: functional, cell-based
# Summary of the method: (§2)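 DU145 cells exposed to 1 and 100 µM for 24 h, vehicle 1% DMSO. Fixed in 3.7% paraformaldehyde, stained with Hoechst 33342 (5 µg/mL) at 37 °C for 1 h and examined by fluorescence microscopy. Cells with reduced nuclear size, chromatin condensation or nuclear fragmentation scored as apoptotic.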
# DU-145 [9] = experiment: Induction of apoptosis in human DU145 cells assessed as change in cellular morphology after 24 hrs by Hoechst 33342 stainig; assay type: functional, cell-based; summary of the method: as §2
# DU-145 [10] = experiment: Cell cycle arrest in human DU145 cells assessed as accumulation of cells at sub-G1 phase at 1 uM after 24 hrs using propidium iodide stain by flow cytometry; assay type: functional; summary of the method: as §1
# DU-145 [11] = experiment: Cell cycle arrest in human DU145 cells assessed as accumulation of cells at G2/M phase at 10 uM after 72 hrs using propidium iodide stain by flow cytometry; assay type: functional; summary of the method: as §1
# DU-145 [12] = experiment: Cell cycle arrest in human DU145 cells assessed as accumulation of cells at sub-G1 phase at 100 uM after 24 hrs using propidium iodide stain by flow cytometry; assay type: functional; summary of the method: as §1
# LNCaP = experiment: Cytotoxicity against human LNCAP cells after 72 hrs by XTT assay; assay type: functional, cell-based; conditions: 24 h, in the assay text read “after 24 hrs” for “after 72 hrs”
# Summary of the method: (§3)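 Prostate cancer cells in RPMI-1640 with 10% FBS, 37 °C, 5% CO2, grown to 70–80% confluence and treated at 0.1–100 µM for 24, 48 and 72 h. XTT labeling for 4 h at 37 °C, absorbance 450 nm (reference 650 nm) against control wells. IC50 derived from the mean of eight wells; taxol and cisplatin served as positive controls.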
# DU-145 [13] = experiment: Cell cycle arrest in human DU145 cells assessed as accumulation of cells at G2/M phase at 10 uM after 24 hrs using propidium iodide stain by flow cytometry; assay type: functional; summary of the method: as §1
# DU-145 [14] = experiment: Antiproliferative activity in human DU145 cells at 10 uM after 24 hrs by XTT assay in the presence of Ac-DEVD-CMK; assay type: functional, cell-based
# Summary of the method: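 DU145 cells pretreated 60 min with 50 µM Ac-DEVD-CMK or 50 µM Ac-LEHD-CMK, then exposed to 10 µM compound for 24 h (vehicle 1% DMSO in water). Proliferation read by XTT: labeling mixture added for 4 h at 37 °C, OD 450 nm (reference 650 nm) versus control wells; mean ± SE of three experiments.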
# DU-145 [15] = experiment: Cell cycle arrest in human DU145 cells assessed as accumulation of cells at S phase at 5 uM after 72 hrs using propidium iodide stain by flow cytometry; assay type: functional; summary of the method: as §1
# DU-145 [16] = experiment: Cytotoxicity against human DU145 cells at 100 uM after 72 hrs by XTT assay; assay type: functional, cell-based; summary of the method: as §3
# DU-145 [17] = experiment: Induction of apoptosis in human DU145 cells assessed as PARP activation at 100 uM by ELISA; assay type: functional, cell-based
# DU-145 [18] = experiment: Cell cycle arrest in human DU145 cells assessed as accumulation of cells at sub-G1 phase after 24 hrs using propidium iodide stain by flow cytometry; assay type: functional, cell-based; summary of the method: as §1
# DU-145 [19] = experiment: Cell cycle arrest in human DU145 cells assessed as accumulation of cells at S phase at 5 uM after 24 hrs using propidium iodide stain by flow cytometry; assay type: functional; summary of the method: as §1
# DU-145 [20] = experiment: Cell cycle arrest in human DU145 cells assessed as accumulation of cells at G1 phase at 10 uM after 24 hrs using propidium iodide stain by flow cytometry; assay type: functional; summary of the method: as §1
# DU-145 [21] = experiment: Cell cycle arrest in human DU145 cells assessed as accumulation of cells at sub-G1 phase at 10 uM after 72 hrs using propidium iodide stain by flow cytometry; assay type: functional; summary of the method: as §1
# DU-145 [22] = experiment: Cytotoxicity against human DU145 cells at 100 uM after 72 hrs by Trypan blue dye exclusion test; assay type: functional, cell-based
# Summary of the method: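 DU145 cells (1 × 10^5 per 60 mm dish) treated the following day with 1–100 µM for 24, 48 and 72 h. Cells harvested, washed twice with PBS and stained with trypan blue; unstained viable cells counted by microscope with a hemocytometer. Mean ± SE.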
# DU-145 [23] = experiment: Increase of intracellular hydrogen peroxide and or peroxide in human DU145 cells at 50 uM after 24 hrs by DCFH-DA assay relative to control; assay type: functional
# Summary of the method: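 DU145 cells (1 × 10^4 per well) treated with 1, 10 or 50 µM for 6–24 h, then loaded with 10 µM DCFH-DA in serum-free medium for 30 min at 37 °C in the dark. DCF fluorescence read by spectrofluorimeter (ex 495, em 530 nm) within 15 min; five experiments.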
# DU-145 [24] = experiment: Cell cycle arrest in human DU145 cells assessed as accumulation of cells at sub-G1 phase at 1 uM after 72 hrs using propidium iodide stain by flow cytometry; assay type: functional; summary of the method: as §1
structure (smiles),measurement,setting,value
CCCCCCCCCCCCCCCCCCCCCCCC/C=C(/C(=O)OC)[C@@H](O)C(C)=O [SECOTENUIFOLIDE A],Activity,DU-145 [1],32.57%
same,Activity,DU-145 [2],26.4%
same,Activity,DU-145 [3],37.88%
same,Activity,DU-145 [4],19.02%
same,Activity,DU-145 [5],33.68%
same,Activity,DU-145 [6],48.96%
same,Activity,DU-145 [7],Active
same,Activity,DU-145 [8],Active
same,Activity,DU-145 [9],Active
same,Activity,DU-145 [10],6.56%
same,Activity,DU-145 [11],30.83%
same,Activity,DU-145 [12],24.88%
same,EC50,LNCaP,< 7 µM
same,IC50,LNCaP,6.76 µM
same,Activity,DU-145 [13],36.57%
same,Activity,DU-145 [14],inactive
same,Activity,DU-145 [15],4.05%
same,Activity,DU-145 [16],Active
same,Activity,DU-145 [17],Active
same,Activity,DU-145 [18],Dose-dependent effect
same,Activity,DU-145 [19],4.96%
same,Activity,DU-145 [20],36.97%
same,Activity,DU-145 [21],16.18%
same,Activity,DU-145 [22],Active
same,fold change (FC),DU-145 [23],2.5
same,Activity,DU-145 [24],9.75%

# Reference: ChEMBL document CHEMBL1154279, “Cytotoxic compounds from the stems of Cinnamomum tenuifolium” (J Nat Prod, 2009)
